The source of these data is ChEMBL document CHEMBL3871264, “Design of a novel thiophene inhibitor of 15-lipoxygenase-1 with both anti-inflammatory and neuroprotective properties” (Eur J Med Chem, 2016).

The structures appear in SMILES notation. Activity calls are given as the source filed them. The rule behind the calls is not given here.

What is called IC50 is the midpoint of a concentration-inhibition curve. As a reminder, the inhibition is the change of the read-out against control, counted positive when it falls.

Assay [1] concerns the target T1, Polyunsaturated fatty acid lipoxygenase ALOX15 (Homo sapiens, UniProt P16050).
T1 sequence (P16050 whole entry): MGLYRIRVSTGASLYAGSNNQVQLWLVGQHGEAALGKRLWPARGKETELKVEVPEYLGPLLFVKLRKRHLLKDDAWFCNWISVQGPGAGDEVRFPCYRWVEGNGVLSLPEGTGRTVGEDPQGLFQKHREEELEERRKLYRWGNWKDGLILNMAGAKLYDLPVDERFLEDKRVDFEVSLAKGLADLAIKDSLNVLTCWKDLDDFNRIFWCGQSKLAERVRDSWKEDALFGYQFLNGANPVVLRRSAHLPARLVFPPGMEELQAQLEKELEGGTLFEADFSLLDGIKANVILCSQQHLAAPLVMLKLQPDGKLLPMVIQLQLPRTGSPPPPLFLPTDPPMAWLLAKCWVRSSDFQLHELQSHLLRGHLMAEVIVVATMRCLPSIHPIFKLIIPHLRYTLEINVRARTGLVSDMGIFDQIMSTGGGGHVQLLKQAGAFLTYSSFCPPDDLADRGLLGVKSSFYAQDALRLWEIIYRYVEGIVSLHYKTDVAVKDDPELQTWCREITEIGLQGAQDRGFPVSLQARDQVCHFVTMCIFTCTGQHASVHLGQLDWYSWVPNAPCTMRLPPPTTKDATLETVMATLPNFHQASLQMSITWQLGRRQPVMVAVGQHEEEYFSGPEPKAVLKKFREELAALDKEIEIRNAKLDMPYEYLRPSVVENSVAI
Kind of assay: Inhibition of human 15-LOX-1 assessed as reduction in conversion of linoleic acid to 13(S)-HpODE incubated for 10 mins followed by linoleic acid addition by UV-absorbance analysis.

The target in assay [2] is T2, Polyunsaturated fatty acid lipoxygenase ALOX15 (Mus musculus) (UniProt P39654).
T2 sequence (whole entry): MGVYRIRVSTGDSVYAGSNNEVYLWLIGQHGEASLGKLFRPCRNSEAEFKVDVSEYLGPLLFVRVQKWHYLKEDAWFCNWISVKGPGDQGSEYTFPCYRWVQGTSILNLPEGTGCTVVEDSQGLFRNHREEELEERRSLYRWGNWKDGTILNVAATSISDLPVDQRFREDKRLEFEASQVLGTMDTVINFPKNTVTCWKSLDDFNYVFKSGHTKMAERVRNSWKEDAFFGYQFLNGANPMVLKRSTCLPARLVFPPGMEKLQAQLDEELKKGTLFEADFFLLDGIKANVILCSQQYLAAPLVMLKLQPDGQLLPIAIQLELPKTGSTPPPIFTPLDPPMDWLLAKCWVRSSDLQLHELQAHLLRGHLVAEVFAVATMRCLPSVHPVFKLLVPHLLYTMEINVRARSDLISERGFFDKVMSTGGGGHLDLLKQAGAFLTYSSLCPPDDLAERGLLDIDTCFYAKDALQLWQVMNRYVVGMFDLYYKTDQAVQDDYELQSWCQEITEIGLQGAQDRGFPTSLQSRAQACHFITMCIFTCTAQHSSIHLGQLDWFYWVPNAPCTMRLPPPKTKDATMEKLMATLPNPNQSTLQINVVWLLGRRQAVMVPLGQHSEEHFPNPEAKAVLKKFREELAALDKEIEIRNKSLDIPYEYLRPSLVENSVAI
The experiment in a line: Inhibition of 15-LOX-1 in mouse HT22 cells assessed as protection against glutamate-induced cell death by measuring increase in cell viability at 10 uM incubated up to 8 hrs following glutamate challenge by MTT assay. Type of assay: cell-based. The following applies: HT-22. The gist of the method: (§1)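 HT-22 cells were seeded at 8x10^3 per well and incubated overnight. They were challenged with 4 mM glutamate in DMEM/10% FCS. Inhibitor was given either with glutamate (1-20 µM; PD146176 at 1 µM) or added at 5 or 10 µM 2, 4, 6 or 8 h after glutamate. After 14-16 h, MTT was added at 0.5 mg/mL for 1 h at 37 °C. Formazan was dissolved in DMSO and read at 570 nm minus 630 nm background, expressed relative to control. Three experiments were run with 6-8 replicates each.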
Background: Tetrazolium assays rely on reduction of a dye to a coloured formazan, in cell work by metabolically active cells.

The target in assay [3] is T3, Polyunsaturated fatty acid lipoxygenase ALOX15 (Homo sapiens) (UniProt P16050).
T3 sequence (whole entry): T1 sequence (P16050 whole entry)
The experiment in a line: Competitive inhibition of human 15-LOX-1 assessed as apparent Vmax at 5 uM by Lineweaver-Burk plot analysis (reference value: 1.6 +/- 0.2 10^-4abs/s). The gist of the method:
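Purified enzyme activity was read as UV absorbance at 234 nm of the product formed from linoleic acid substrate, in 96-well format. Substrate-dependence runs were done with and without inhibitor. Apparent Km and Vmax were derived from Lineweaver-Burk plots.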

For assay [4], the target named is T2, Polyunsaturated fatty acid lipoxygenase ALOX15 (Mus musculus). The experiment in a line: Inhibition of 15-LOX-1 in C57bl/6 mouse precision-cut lung slices assessed as reduction in LPS-stimulated IL-6 mRNA expression level at 5 uM incubated for 20 hrs followed by LPS stimulation for 4 hrs in presence of linoleic acid by RT-qPCR analysis. The gist of the method: (§2)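 Lung slices, 250 μm, were cut from agarose-filled lungs of male C57bl/6 mice aged 8-10 weeks and cultured at 37 °C in 5% CO2 in supplemented DMEM, 3 slices per well. Inhibitor was given for 20 h with 10 μM linoleic acid. For the last 4 h, 10 ng/ml LPS plus 10 ng/ml IFNγ were added. Read-out was RT-qPCR (10 ng cDNA, GAPDH assay included), in duplicate or triplicate wells, as fold change versus LPS/linoleic acid control, with 4-6 independent experiments.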

For assay [5] the target is unchanged. Kind of assay: Inhibition of 15-LOX-1 in mouse HT22 cells assessed as protection against glutamate-induced cell death by measuring increase in cell viability up to 20 uM cotreated with glutamate for 14 to 16 hrs by MTT assay. Type of assay: cell-based. To be noted: HT-22. The gist of the method:
as §1

The target is the same in assay [6]. Kind of assay: Inhibition of 15-LOX-1 in C57bl/6 mouse precision-cut lung slices assessed as reduction in LPS-stimulated IL-8 mRNA expression level at 50 uM incubated for 20 hrs followed by LPS stimulation for 4 hrs in presence of linoleic acid by RT-qPCR analysis. Summed up:
as §2
In general terms: Quantitative PCR measures a nucleic acid by following its amplification.

Assay [7] has the same target. The experiment in a line: Inhibition of 15-LOX-1 in C57bl/6 mouse precision-cut lung slices assessed as reduction in LPS-stimulated iNOS mRNA expression level at 50 uM incubated for 20 hrs followed by LPS stimulation for 4 hrs in presence of linoleic acid by RT-qPCR analysis. The gist of the method: as §2
Assay [8] shares this target. The experiment in a line: Inhibition of 15-LOX-1 in C57bl/6 mouse precision-cut lung slices assessed as reduction in LPS-stimulated IL-12b mRNA expression level at 50 uM incubated for 20 hrs followed by LPS stimulation for 4 hrs in presence of linoleic acid by RT-qPCR analysis. The gist of the method: as §2
The target is the same in assay [9]. The experiment in a line: Inhibition of 15-LOX-1 in mouse HT22 cells assessed as inhibition of glutamate-induced lipid peroxidation at 10 uM incubated for 6 to 7 hrs by BODIPY 581/591 C11 staining based FACS analysis. The format is cell-based. The following applies: HT-22. The gist of the method:
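HT-22 cells were seeded at 5x10^4 per well and incubated overnight. They were then exposed to 4 mM glutamate in DMEM/10% FCS, with or without 10 µM test inhibitor or 1 µM PD146176, for 6-7 h or 14-16 h. Cells were stained with BODIPY 581/591 C11 at 2 µM final for 1 h at 37 °C. The red-to-green fluorescence shift was read by flow cytometry (488 nm excitation). At least 3 experiments were run, each in triplicate.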
(A flow cytometer gives signals particle by particle.)

As for `CCCCNC(=O)c1cc(-c2ccccc2)sc1N`, the IC50 in assay [1] was 12.4 µM. Moreover, the inhibition entry in assay [2], in assay [4] and in [9] was “Active” each time. In addition, the Vmax(app) in assay [3] was 1.5 ×10⁻⁴ abs/s. In addition, the inhibition entry in assay [5] is “Dose-dependent effect”; in assay [6] it was 50%; in assay [7], 50%; in assay [8] it was 50%.
